Here are results for two compounds from ChEMBL document CHEMBL5712091, “Role of the GLUT1 Glucose Transporter in Postnatal CNS Angiogenesis and Blood-Brain Barrier Integrity” (Circ Res, 2020).

The source made the active and inactive calls. No cut-off for these calls is given here.

As a reminder, the inhibition is the share of the control response that was lost under treatment.

Experiment [1] has as its target T1, Solute carrier family 2, facilitated glucose transporter member 1 (Homo sapiens) (UniProt P11166).
T1 sequence (whole entry): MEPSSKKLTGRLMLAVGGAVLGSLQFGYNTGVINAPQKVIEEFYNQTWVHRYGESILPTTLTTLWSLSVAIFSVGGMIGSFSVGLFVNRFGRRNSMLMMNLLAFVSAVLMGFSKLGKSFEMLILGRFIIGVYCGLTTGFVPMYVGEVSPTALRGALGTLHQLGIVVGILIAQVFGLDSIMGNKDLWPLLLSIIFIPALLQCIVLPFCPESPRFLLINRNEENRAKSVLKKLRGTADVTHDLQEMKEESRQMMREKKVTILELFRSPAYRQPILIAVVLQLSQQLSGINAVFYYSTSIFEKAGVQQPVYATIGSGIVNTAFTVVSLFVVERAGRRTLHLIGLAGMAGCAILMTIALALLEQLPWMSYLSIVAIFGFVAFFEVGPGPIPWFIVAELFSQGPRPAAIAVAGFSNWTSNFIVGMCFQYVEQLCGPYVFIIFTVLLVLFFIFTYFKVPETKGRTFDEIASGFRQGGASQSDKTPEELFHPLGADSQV
Briefly: Inhibition of GLUT1 in human retinal microvascular endothelial cells assessed as decrease in sprouting angiogenesis. The format is cell-based. The conditions noted are these: Endothelial cell. The method in brief: (§1)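 Spheroids of 1000 ECs per 25 µl hanging drop formed overnight in 20% methylcellulose/EGM2, then embedded in 5 mg/ml fibrinogen gel in EGM2 with or without inhibitor and/or 1 µg/ml mitomycin C. Same medium overlaid on gel. Fixed with 4% PFA after 24 hrs and photographed.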

In experiment [2] the target is T2, Solute carrier family 2, facilitated glucose transporter member 1 (Mus musculus) (UniProt P17809).
T2 sequence (whole entry): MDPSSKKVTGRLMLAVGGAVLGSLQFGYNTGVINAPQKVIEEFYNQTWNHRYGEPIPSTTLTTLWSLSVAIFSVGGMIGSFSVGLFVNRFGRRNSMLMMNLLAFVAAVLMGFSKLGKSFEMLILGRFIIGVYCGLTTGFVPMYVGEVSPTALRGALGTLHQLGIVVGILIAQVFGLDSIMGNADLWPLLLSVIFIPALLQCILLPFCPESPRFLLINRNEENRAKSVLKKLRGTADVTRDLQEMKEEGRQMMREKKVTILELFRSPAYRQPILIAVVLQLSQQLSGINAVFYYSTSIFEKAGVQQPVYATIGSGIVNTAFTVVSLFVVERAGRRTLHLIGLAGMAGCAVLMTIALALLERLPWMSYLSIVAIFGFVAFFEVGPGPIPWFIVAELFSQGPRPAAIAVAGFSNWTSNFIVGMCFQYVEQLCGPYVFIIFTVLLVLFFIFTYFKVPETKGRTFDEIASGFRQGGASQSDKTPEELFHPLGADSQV
Put plainly: Inhibition of GLUT1 in mouse BEND3 cells assessed as activation of AMPK at 20 nmol/L by Western blot analysis. The format is cell-based. The gist of the method: (§2)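 bEND3 lysed in Laemmli buffer, denatured 5 min at 95°C, and 15 µg protein run on 4-20% gels and transferred to PVDF. Probed overnight in 5% milk/TBST with antibodies to phospho-AMPKα (Thr172), AMPKα, p53 and p21, with β-actin.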
A general note: A western blot detects proteins with antibodies after separation by electrophoresis.

Experiment [3] addresses T2, Solute carrier family 2, facilitated glucose transporter member 1 (Mus musculus). Put plainly: Inhibition of GLUT1 in mouse BEND3 cells assessed as reduced phosphorylation of RPS6 at 20 nmol/L by Western blot analysis. The format is cell-based.
Experiment [4] has the same target. Put plainly: Inhibition of GLUT1 in mouse BEND3 cells assessed as decrease in glycolysis at 20 nmol/L relative to cytochalasin B. The format is cell-based. The conditions noted are these: time 2.0 hrs. The gist of the method:
(§3)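 Glycolytic flux read as 3H2O release: cells kept 2 hrs in culture medium containing D-[5-3H]-glucose at 0.4 µCi/ml final. Supernatant sealed in glass vials, 3H2O captured over 48 h at 37°C on water-soaked paper in hanging wells, then counted by scintillation. Inhibitor exposure 24 hrs from the day after seeding.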

Experiment [5] shares this target. Put plainly: Inhibition of GLUT1 in mouse BEND3 cells assessed as cell migration at 20 nmol/L by scratch wound assay in presence of mitomycin C. The experiment is classed as cell-based. The method in brief:
(§4)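 Confluent monolayers, pre-treated 24 hrs with inhibitor or 1 µg/ml mitomycin C where indicated, scratched with a pipette tip and imaged (T0). Then incubated in EGM2 and fixed with 4% PFA when control closure was near complete. Gap areas measured; closure % = (1 − Tx gap/T0 gap) × 100.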

Experiment [6] concerns the target T1, Solute carrier family 2, facilitated glucose transporter member 1 (Homo sapiens). Put plainly: Inhibition of GLUT1 in human brain microvascular endothelial cells assessed as decrease in sprouting angiogenesis. Particulars: Endothelial cell, dose 20.0 nmol/L. The gist of the method: as §1
Experiment [7] has the same target. Briefly: Inhibition of GLUT1 in HUVEC assessed as decrease in sprouting angiogenesis at 40 nmol/L. The format is cell-based. The gist of the method:
as §1

In experiment [8] the target is T2, Solute carrier family 2, facilitated glucose transporter member 1 (Mus musculus). Briefly: Inhibition of GLUT1 in mouse BEND3 cells assessed as increase in AMP/ATP ratio at 20 nmol/L. The experiment is classed as cell-based.
The target in experiment [9] is T1, Solute carrier family 2, facilitated glucose transporter member 1 (Homo sapiens). Briefly: Inhibition of GLUT1 in HUVEC assessed as decrease in glycolysis. The experiment is classed as cell-based. The method in brief:
as §3

For experiment [10], the target named is T2, Solute carrier family 2, facilitated glucose transporter member 1 (Mus musculus). Put plainly: Inhibition of GLUT1 in mouse BEND3 cells assessed as decrease in [14C]-3-O-methylglucose transport after 2 hrs by glucose transport assay. The format is cell-based. The gist of the method:
(§5)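 Cells pre-held 2 hrs at 37°C in serum-free DMEM with inhibitor or DMSO vehicle, DPBS-washed, then given 20 mM 3-O-methylglucose carrying 1 µCi/ml [14C]-3MG in DPBS plus inhibitor for 30 min uptake. Stopped and washed with ice-cold 50 mM glucose in PBS, lysed in 0.1 N NaOH, counted by liquid scintillation. Triplicate measurements.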

Experiment [11] addresses T1, Solute carrier family 2, facilitated glucose transporter member 1 (Homo sapiens). Put plainly: Inhibition of GLUT1 in HUVEC assessed as sprouting angiogenesis at 40 nmol/L in presence of mitomycin C. The format is cell-based. The method in brief:
as §1

Experiment [12] concerns the target T2, Solute carrier family 2, facilitated glucose transporter member 1 (Mus musculus). Put plainly: Inhibition of GLUT1 in mouse primary endothelial cells assessed as decrease in glucose transport. The experiment is classed as cell-based. The conditions noted are these: Endothelial cell.
The target is the same in experiment [13]. Put plainly: Inhibition of GLUT1 in mouse BEND3 cells assessed as reduced phosphorylation of S6K1 at 20 nmol/L by Western blot analysis. The format is cell-based.
Experiment [14] shares this target. Briefly: Inhibition of GLUT1 in mouse BEND3 cells assessed as increase in p53/p21 ratio at 20 nmol/L by Western blot analysis. The format is cell-based. The method in brief: as §2
The target is the same in experiment [15]. Put plainly: Inhibition of GLUT1 in mouse BEND3 cells assessed as slight decrease in cell migration at 20 nmol/L by scratch wound assay. The experiment is classed as cell-based. The gist of the method:
as §4

Experiment [16] addresses T1, Solute carrier family 2, facilitated glucose transporter member 1 (Homo sapiens). Briefly: Inhibition of GLUT1 in human brain microvascular endothelial cells assessed as decrease in glycolysis at 20 nmol/L. Particulars: Endothelial cell. The method in brief: as §3
Experiment [17] has as its target T2, Solute carrier family 2, facilitated glucose transporter member 1 (Mus musculus). Briefly: Inhibition of GLUT1 in mouse BEND3 cells assessed as reduction in glycolytic metabolite at 20 nmol/L. The experiment is classed as cell-based.
Experiment [18] has the same target. Briefly: Inhibition of GLUT1 in mouse BEND3 cells assessed as decrease in cell proliferation at 20 nmol/L. The format is cell-based. The gist of the method:
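Proliferation measured after 24 hrs of inhibitor as [6-3H]-thymidine incorporation: 2 hrs with 1 µCi/ml final in culture medium, ethanol fixation 15 min at 4°C, 10% TCA precipitation, 0.1 N NaOH lysis, and scintillation counting.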

For experiment [19], the target named is T1, Solute carrier family 2, facilitated glucose transporter member 1 (Homo sapiens). Put plainly: Inhibition of GLUT1 in human retinal microvascular endothelial cells assessed as decrease in glycolysis at 20 nmol/L. The experiment is classed as cell-based. Particulars: Endothelial cell, time 2.0 hrs. The method in brief: as §3
The target is the same in experiment [20]. Put plainly: Inhibition of GLUT1 in HUVEC assessed as decrease in glucose transport. The experiment is classed as cell-based. The gist of the method: as §5
For experiment [21], the target named is T2, Solute carrier family 2, facilitated glucose transporter member 1 (Mus musculus). Put plainly: Inhibition of GLUT1 in mouse BEND3 cells assessed as complete inhibition of [14C]-3-O-methylglucose transport at 20 nmol/L after 2 hrs by glucose transport assay. The experiment is classed as cell-based. The gist of the method: as §5
Experiment [22] has the same target. Put plainly: Inhibition of GLUT1 in mouse primary endothelial cells assessed as decrease in glycolysis. The format is cell-based. Particulars: Endothelial cell. The gist of the method:
as §3

Experiment [23] has the same target. Briefly: Inhibition of GLUT1 in mouse BEND3 cells assessed as reduced phosphorylation of mTORC1 at 20 nmol/L by Western blot analysis. The format is cell-based.
Experiment [24] relates to BEND3. Briefly: Inhibition of GLUT in mouse BEND3 cells assessed as decrease of [14C]-3-O-methylglucose transport at 20 micromol/L after 2 hrs by glucose transport assay. The format is cell-based. The conditions noted are these: dose 20.0 µmol/L. The method in brief:
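bEND3 cells were treated with inhibitor or DMSO vehicle for 24 hrs, then held in serum-free DMEM for 2 hrs at 37°C with inhibitor or vehicle and washed. Uptake ran 30 min in DPBS with 20 mM 3-O-methylglucose plus 1 µCi/ml 14C-3MG, still with inhibitor. It was stopped with ice-cold 50 mM glucose in PBS, cells lysed in 0.1 N NaOH, and counted by LSC; triplicate.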

Experiment [25] concerns BEND3. Put plainly: Inhibition of GLUT in mouse BEND3 cells assessed as decrease in cell proliferation at 20 micromol/L. The conditions noted are these: dose 20.0 µmol/L. The experiment is classed as cell-based.
The subject of experiment [26] is BEND3. Put plainly: Inhibition of GLUT in mouse BEND3 cells assessed as decrease in cell migration at 20 micromol/L. The experiment is classed as cell-based. The conditions noted are these: dose 20.0 µmol/L.

On to `Cc1c(NC(=O)c2cc(C(N)=O)nc3cc(F)ccc23)c(C(F)(F)F)nn1Cc1ccc(C#N)cc1`, for which the inhibition result in experiment [1], in experiment [2], in experiment [3], in experiment [4], in experiment [6] and in [7] was “Active” throughout. The inhibition result in [8], in experiment [9], in experiment [10], in experiment [12], in [13] and in [14] was “Active” in each case. The inhibition result in [15], in [16], in experiment [17], in [19], in [20] and in experiment [21] was “Active” throughout. In addition, the inhibition entry in [22] and in [23] was “Active” each time. Moreover, the inhibition result in experiment [5] and in experiment [11] was “inactive” throughout. Also, the inhibition in [18] came to 40%.
With `C=C1[C@@H](C)[C@H]2[C@H](Cc3ccccc3)NC(=O)[C@]23OC(=O)/C=C/[C@H](O)CCC[C@@H](C)C/C=C/[C@H]3[C@@H]1O`, the inhibition entry in the experiment on BEND3 [24], in the experiment on BEND3 [25] and in the experiment with BEND3 [26] was “Active” in each case.
